ChEMBL document CHEMBL2424622, “Development of amino-pyrimidine inhibitors of c-Jun N-terminal kinase (JNK): kinase profiling guided optimization of a 1,2,3-benzotriazole lead” (Bioorg Med Chem Lett, 2013)

Tests used:
[1] = target: T1, MAP/microtubule affinity-regulating kinase 4 (Homo sapiens) (UniProt Q96L34); assay: Competitive binding affinity to MARK4 (unknown origin) at 10 uM in presence of ATP relative to control
T1 sequence (whole entry): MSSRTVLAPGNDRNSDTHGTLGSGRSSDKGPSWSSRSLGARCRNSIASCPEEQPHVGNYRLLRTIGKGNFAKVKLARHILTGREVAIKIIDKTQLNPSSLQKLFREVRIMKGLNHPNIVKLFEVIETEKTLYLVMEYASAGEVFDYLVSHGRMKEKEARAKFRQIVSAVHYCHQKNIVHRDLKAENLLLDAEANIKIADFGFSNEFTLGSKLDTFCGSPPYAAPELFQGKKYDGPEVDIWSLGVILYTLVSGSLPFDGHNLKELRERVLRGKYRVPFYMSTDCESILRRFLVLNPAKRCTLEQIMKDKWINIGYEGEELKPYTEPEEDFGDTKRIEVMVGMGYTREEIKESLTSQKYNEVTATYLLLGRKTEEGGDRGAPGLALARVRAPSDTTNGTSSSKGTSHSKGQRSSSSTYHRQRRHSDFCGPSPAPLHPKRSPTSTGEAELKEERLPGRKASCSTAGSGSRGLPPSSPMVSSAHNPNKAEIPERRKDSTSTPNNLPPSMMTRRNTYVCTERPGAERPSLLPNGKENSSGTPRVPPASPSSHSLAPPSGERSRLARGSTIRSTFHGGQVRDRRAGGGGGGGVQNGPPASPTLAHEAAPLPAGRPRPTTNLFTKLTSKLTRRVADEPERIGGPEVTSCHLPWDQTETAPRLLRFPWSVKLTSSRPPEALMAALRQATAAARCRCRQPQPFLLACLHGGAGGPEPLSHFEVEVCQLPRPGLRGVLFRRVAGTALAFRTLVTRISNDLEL
In short: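 In vitro ATP-site competition binding assay across a diverse panel of 128 kinases, with compound tested at a single concentration. Kinase selectivity scores (S15) were calculated from the panel profiles.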

[2] = target: MAP kinase-activated protein kinase 2 (Homo sapiens) (UniProt P49137); assay: Competitive binding affinity to MAPKAPK2 (unknown origin) at 10 uM in presence of ATP relative to control
Sequence of MAP kinase-activated protein kinase 2 (Homo sapiens) (P49137 whole entry, looked up): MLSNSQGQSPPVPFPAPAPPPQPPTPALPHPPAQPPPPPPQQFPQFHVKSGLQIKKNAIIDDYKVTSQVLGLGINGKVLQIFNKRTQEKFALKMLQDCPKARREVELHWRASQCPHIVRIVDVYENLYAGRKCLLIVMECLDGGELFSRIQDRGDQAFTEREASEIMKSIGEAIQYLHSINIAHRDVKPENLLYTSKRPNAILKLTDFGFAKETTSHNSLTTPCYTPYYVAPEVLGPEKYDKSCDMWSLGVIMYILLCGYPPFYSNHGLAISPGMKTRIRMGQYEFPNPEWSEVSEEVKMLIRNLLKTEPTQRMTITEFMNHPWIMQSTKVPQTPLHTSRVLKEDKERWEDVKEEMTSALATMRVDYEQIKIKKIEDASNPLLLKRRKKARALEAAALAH

[3] = target: T2, Serine/threonine-protein kinase STK11 (Homo sapiens) (UniProt Q15831); assay: Competitive binding affinity to LKB1 (unknown origin) at 10 uM in presence of ATP relative to control
T2 sequence (whole entry): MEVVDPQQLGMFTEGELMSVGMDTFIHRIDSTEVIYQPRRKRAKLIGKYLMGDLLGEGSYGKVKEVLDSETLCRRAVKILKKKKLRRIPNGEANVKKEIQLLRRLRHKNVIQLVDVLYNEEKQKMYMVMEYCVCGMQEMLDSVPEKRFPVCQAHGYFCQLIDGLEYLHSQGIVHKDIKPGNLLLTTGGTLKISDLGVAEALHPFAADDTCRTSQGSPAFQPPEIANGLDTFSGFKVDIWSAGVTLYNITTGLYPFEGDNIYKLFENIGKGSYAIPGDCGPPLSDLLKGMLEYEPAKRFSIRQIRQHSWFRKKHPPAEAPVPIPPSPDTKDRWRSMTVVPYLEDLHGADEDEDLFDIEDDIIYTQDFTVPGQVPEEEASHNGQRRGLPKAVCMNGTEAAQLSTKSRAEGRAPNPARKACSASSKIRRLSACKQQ
In short: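 In vitro ATP-site competition binding assay, part of profiling against a diverse panel of 128 kinases. Each compound was tested at a single concentration of 10 µM. Kinome selectivity was summarized as S15 selectivity scores.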

[4] = target: Insulin receptor-related protein (Homo sapiens) (UniProt P14616); assay: Competitive binding affinity to INSRR (unknown origin) at 10 uM in presence of ATP relative to control
Sequence of Insulin receptor-related protein (Homo sapiens) (P14616 27-742 limits assumed): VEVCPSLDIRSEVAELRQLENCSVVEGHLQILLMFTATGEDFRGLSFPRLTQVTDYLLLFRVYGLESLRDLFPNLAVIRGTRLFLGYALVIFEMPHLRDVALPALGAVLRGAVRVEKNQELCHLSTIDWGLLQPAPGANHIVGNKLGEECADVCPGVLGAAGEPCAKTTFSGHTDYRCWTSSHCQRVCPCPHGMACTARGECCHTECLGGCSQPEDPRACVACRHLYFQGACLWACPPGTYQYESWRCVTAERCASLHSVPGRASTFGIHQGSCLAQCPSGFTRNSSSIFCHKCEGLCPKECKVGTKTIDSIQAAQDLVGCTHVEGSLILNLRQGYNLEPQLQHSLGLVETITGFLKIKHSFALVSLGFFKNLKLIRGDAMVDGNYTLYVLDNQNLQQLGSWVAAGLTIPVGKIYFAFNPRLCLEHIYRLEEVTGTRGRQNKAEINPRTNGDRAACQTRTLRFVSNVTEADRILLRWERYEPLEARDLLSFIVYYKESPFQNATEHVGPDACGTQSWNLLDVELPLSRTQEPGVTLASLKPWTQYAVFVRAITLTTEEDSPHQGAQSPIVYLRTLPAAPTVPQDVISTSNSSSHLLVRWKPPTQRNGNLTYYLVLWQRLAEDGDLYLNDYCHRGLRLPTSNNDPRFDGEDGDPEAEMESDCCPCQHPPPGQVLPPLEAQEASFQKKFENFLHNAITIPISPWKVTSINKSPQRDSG
Sequence of Insulin receptor-related protein (Homo sapiens) (P14616 747-1297 limits assumed): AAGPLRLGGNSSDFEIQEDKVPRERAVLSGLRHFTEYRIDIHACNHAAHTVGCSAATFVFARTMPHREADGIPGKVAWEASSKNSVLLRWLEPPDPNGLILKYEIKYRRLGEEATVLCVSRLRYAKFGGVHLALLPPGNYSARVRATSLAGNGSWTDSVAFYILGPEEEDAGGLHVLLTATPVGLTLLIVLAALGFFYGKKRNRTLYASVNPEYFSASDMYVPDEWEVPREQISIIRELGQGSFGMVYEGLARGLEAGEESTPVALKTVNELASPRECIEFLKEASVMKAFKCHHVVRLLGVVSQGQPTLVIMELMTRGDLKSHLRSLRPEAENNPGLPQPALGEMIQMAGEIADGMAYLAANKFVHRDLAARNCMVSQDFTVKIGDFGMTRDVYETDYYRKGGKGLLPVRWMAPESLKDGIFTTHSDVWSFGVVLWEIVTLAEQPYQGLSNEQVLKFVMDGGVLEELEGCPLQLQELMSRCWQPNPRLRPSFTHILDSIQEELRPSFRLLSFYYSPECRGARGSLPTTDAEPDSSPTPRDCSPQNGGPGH

[5] = target: Casein kinase I isoform gamma-3 (Homo sapiens) (UniProt Q9Y6M4); assay: Competitive binding affinity to CSNK1G3 (unknown origin) at 10 uM in presence of ATP relative to control
Sequence of Casein kinase I isoform gamma-3 (Homo sapiens) (Q9Y6M4 whole entry, looked up, canonical isoform): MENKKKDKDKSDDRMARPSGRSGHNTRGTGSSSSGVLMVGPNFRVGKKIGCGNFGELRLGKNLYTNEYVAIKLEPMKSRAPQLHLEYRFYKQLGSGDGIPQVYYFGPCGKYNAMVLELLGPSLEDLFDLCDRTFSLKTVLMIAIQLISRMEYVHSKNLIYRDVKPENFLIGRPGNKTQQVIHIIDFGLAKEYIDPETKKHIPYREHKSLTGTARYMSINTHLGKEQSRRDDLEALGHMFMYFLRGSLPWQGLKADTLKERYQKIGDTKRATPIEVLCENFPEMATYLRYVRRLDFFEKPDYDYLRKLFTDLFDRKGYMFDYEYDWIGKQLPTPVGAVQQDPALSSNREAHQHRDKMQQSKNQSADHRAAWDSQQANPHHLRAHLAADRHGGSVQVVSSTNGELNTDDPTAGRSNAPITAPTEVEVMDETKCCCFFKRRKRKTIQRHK

[6] = target: T3, Serine/threonine-protein kinase BRSK1 (Homo sapiens) (UniProt Q8TDC3); assay: Competitive binding affinity to BRSK1 (unknown origin) at 10 uM in presence of ATP relative to control
T3 sequence (whole entry): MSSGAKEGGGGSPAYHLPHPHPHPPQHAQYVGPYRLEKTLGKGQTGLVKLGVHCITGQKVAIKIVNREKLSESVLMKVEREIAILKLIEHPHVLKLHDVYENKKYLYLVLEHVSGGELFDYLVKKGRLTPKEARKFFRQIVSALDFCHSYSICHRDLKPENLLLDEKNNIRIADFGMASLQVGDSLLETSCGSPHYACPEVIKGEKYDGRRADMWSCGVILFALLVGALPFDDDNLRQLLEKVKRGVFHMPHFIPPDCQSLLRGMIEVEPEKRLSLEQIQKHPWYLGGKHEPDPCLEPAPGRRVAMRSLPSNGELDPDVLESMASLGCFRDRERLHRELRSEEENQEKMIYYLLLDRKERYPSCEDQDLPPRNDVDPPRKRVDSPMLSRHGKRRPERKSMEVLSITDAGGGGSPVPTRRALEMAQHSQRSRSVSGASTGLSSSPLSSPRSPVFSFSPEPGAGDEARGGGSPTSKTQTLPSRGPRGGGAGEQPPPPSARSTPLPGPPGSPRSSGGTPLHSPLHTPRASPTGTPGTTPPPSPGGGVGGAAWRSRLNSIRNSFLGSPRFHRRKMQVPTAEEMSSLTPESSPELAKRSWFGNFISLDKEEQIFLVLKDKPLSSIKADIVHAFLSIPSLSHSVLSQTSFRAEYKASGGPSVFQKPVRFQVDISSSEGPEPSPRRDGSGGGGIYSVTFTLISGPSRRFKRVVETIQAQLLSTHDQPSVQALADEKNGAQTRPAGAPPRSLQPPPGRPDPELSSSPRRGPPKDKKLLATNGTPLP

[7] = target: Dual specificity testis-specific protein kinase 1 (Homo sapiens) (UniProt Q15569); assay: Competitive binding affinity to TESK1 (unknown origin) at 10 uM in presence of ATP relative to control
Sequence of Dual specificity testis-specific protein kinase 1 (Homo sapiens) (Q15569 whole entry, looked up): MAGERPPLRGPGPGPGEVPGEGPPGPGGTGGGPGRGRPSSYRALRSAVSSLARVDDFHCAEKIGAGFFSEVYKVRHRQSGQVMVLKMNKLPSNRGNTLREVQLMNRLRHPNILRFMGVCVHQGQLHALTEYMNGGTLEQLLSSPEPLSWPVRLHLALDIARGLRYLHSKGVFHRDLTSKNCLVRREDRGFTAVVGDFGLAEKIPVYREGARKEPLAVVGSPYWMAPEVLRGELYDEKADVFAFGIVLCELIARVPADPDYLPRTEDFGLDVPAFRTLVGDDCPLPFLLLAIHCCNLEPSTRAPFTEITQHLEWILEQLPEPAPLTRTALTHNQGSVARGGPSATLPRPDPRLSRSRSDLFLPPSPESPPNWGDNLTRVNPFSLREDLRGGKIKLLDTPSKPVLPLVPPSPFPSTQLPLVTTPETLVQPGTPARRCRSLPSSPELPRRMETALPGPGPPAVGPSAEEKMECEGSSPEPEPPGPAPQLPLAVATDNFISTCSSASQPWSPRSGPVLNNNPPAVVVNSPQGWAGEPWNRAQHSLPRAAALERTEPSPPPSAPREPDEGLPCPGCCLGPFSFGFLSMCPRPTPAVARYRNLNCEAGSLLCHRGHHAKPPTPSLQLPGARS

[8] = target: Serine/threonine-protein kinase SIK1 (Homo sapiens) (UniProt P57059); assay: Competitive binding affinity to SNF1LK (unknown origin) at 10 uM in presence of ATP relative to control
Sequence of Serine/threonine-protein kinase SIK1 (Homo sapiens) (P57059 whole entry): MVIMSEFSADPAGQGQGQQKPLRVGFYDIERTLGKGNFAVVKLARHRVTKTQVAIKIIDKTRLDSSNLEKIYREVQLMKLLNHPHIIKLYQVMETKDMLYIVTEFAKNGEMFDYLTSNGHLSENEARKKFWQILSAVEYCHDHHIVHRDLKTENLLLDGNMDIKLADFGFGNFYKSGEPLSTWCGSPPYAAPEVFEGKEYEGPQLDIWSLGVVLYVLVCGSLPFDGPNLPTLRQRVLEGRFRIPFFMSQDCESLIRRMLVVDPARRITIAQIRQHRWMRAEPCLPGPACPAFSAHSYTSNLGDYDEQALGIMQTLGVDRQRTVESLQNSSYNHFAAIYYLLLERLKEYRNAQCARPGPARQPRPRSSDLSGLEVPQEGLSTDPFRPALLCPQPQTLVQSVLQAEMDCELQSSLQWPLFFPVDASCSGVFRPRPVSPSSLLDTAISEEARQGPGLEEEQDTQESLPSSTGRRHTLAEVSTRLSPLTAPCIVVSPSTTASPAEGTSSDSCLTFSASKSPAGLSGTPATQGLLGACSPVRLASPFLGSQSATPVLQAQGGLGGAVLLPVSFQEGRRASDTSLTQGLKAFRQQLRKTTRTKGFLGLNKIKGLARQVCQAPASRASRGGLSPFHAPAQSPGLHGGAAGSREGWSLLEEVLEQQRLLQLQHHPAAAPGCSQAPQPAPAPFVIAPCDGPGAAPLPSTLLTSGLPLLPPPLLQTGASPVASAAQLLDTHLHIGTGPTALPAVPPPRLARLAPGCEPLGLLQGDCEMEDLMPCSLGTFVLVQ

[9] = target: Protein kinase C delta type (Homo sapiens) (UniProt Q05655); assay: Competitive binding affinity to PRKCD (unknown origin) at 10 uM in presence of ATP relative to control
Sequence of Protein kinase C delta type (Homo sapiens) (Q05655 whole entry, looked up): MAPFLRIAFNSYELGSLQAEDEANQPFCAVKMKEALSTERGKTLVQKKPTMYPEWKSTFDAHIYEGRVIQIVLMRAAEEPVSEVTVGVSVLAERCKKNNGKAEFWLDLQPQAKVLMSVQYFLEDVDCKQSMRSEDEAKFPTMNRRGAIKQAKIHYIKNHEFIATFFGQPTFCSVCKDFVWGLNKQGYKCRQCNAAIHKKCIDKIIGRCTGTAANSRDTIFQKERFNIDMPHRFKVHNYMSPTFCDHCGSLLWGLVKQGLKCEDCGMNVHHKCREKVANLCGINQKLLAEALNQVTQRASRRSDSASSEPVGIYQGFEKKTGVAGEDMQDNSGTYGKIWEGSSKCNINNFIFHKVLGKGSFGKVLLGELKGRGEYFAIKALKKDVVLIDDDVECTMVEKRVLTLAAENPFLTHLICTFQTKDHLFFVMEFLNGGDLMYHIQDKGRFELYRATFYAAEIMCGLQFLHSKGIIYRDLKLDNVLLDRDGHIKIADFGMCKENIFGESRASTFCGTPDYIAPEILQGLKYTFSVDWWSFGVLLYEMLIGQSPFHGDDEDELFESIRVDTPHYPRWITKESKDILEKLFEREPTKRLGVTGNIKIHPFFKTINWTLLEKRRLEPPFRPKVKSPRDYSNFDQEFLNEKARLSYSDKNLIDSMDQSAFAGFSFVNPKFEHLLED

| Compound | inhibition [1] | inhibition [2] | inhibition [3] | inhibition [4] | inhibition [5] | inhibition [6] | inhibition [7] | inhibition [8] | inhibition [9] |
| --- | --- | --- | --- | --- | --- | --- | --- | --- | --- |
| O[C@H]1CC[C@H](Nc2nccc(-n3ccc4ccccc43)n2)CC1 | < 50% | < 50% | < 50% | < 50% | < 50% | < 50% | 82% | < 50% | < 50% |
| O[C@H]1CC[C@H](Nc2nccc(-n3nnc4ccccc43)n2)CC1 | < 50% | < 50% | < 50% | < 50% | 96% | < 50% | < 50% | < 50% | < 50% |
| O[C@H]1CC[C@H](Nc2nccc(-n3ncc4ccccc43)n2)CC1 | < 50% | < 50% | < 50% | < 50% | < 50% | < 50% | 82% | < 50% | < 50% |
| O[C@H]1CC[C@H](Nc2nccc(-c3n[nH]c4ccccc34)n2)CC1 | 67% |  | 75% | 98% |  |  | 98% |  |  |
